The subject of data set [1] is Mus musculus. The data set can be described thus: Anti-inflammatory activity in LPS-induced sepsis shock mouse model assessed as survival rate at 1 mg/kg, iv pretreated daily for 5 days followed LPS treatment on day 5 at 1 hr post last dose and measured after 7 days relative to control. In kind it is functional. The method, boiled down: (§1)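 Male SPF mice, randomly grouped, dosed i.v. with compound dissolved in DMSO and diluted in physiological saline; vehicle group given a similar volume. LPS was injected on day 5, 1 h after the last administration. Survival was recorded every 12 h for 7 days after LPS, with 11 animals per group per figure legend.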

Data set [2] relates to RAW264.7. The data set can be described thus: Anti-inflammatory activity in mouse RAW264.7 cells assessed as inhibition of LPS-induced NO production at 10 uM preincubated for 2 hrs followed by LPS stimulation and measured after 48 hrs by Griess method relative to control. In kind it is functional. The gist of the method: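 RAW264.7 cells seeded at 5 × 10^4/well and cultured 18 h, then given 10 µM compound plus LPS 100 ng/mL for 48 h at 37 °C. Supernatant mixed 1:1 with Griess reagent (1% sulfanilamide, 0.1% naphthylethylenediamine in 5% phosphoric acid) for 10 min; nitrite read at OD540.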
For orientation: Griess reagent forms a coloured azo dye with nitrite.

Data set [3] deals with RAW264.7. The data set can be described thus: Anti-inflammatory activity in mouse RAW264.7 cells assessed as inhibition of LPS-induced TNF-alpha production by measuring TNF-alpha level at 10 uM preincubated for 2 hrs followed by LPS stimulation and measured after 12 hrs by ELISA (reference value: 21561.3 +/- 857 pg/ml). In kind it is functional. (ELISA stands for enzyme-linked immunosorbent assay.)

The test system of data set [4] is RAW264.7. The data set can be described thus: Anti-inflammatory activity in mouse RAW264.7 cells assessed as inhibition of LPS-induced IL-6 production by measuring IL-6 level at 10 uM preincubated for 2 hrs followed by LPS stimulation and measured after 24 hrs by ELISA (reference value: 407.6 +/- 16.7 pg/ml).
Data set [5] concerns RAW264.7. The data set can be described thus: Anti-inflammatory activity in mouse RAW264.7 cells assessed as inhibition of LPS-induced IL-6 production by measuring […] level at 10 uM preincubated for 2 hrs followed by LPS stimulation and measured after 6 hrs by ELISA (reference value: 94.6 +/- 5.9 pg/ml). It counts as functional.
The target in data set [6] is Elastase (Pseudomonas aeruginosa (strain ATCC 15692 / PAO1 / 1C / PRS 101 / LMG12228)) (UniProt P14756). The data set can be described thus: Inhibition of Pseudomonas aeruginosa PAO1 GFP-fused quorum sensing lasB at 10 uM measured every 15 mins up to 12 hrs by GFP reporter gene assay relative to control. The gist of the method: (§2)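 GFP reporter strains of P. aeruginosa PAO1 (lasB-, rhlA- or pqsA-promoter fused to unstable gfp(ASV)) grown overnight in LB at 37 °C, 200 rpm, 18 h, then diluted 1:100. Culture mixed 1:1 with compound diluted in LB from 10 mM DMSO stock (0.1% DMSO final). Fluorescence (ex 485/em 528 nm) read every 15 min at 37 °C for ≥12 h.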
Sequence of Elastase (Pseudomonas aeruginosa (strain ATCC 15692 / PAO1 / 1C / PRS 101 / LMG12228)) (P14756 198-498 limits assumed): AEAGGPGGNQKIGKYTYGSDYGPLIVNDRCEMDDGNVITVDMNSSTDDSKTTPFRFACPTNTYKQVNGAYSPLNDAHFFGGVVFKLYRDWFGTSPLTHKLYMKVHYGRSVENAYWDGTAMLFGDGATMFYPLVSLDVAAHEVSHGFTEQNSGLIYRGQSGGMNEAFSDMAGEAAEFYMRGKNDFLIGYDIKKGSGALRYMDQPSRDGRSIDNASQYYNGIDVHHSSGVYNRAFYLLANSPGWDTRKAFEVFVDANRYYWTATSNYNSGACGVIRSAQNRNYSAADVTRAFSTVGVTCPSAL

In data set [7] the test system is RAW264.7. In words: Anti-inflammatory activity in mouse RAW264.7 cells assessed as inhibition of LPS-induced TNF-alpha production by measuring TNF-alpha level at 10 uM preincubated for 2 hrs followed by LPS stimulation and measured after 6 hrs by ELISA (reference value: 11922 +/- 628.4 pg/ml). In kind it is functional.
Data set [8] has as its system RAW264.7. The data set can be described thus: Anti-inflammatory activity in mouse RAW264.7 cells assessed as inhibition of LPS-induced TNF-alpha production by measuring TNF-alpha level at 10 uM preincubated for 2 hrs followed by LPS stimulation and measured after 24 hrs by ELISA (reference value: 24216 +/- 498.7 pg/ml). In kind it is functional.
The nature of data set [9]: Cytotoxicity against mouse RAW264.7 cells assessed as cell viability at 10 uM after 48 hrs by MTT assay relative to control. As to conditions: read-out: Activity. In kind it is cell-based. The gist of the method: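 MTT viability: RAW264.7 cells (4 × 10^4/well) in DMEM + 10% FBS exposed to compounds diluted in DMEM for 48 h. MTT 0.5 mg/mL added for 4 h in the dark, formazan dissolved in DMSO, read at 570 nm. Viability = treated/medium-only control × 100; three independent experiments.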
(In general: Formazan colour is commonly taken as a measure of viable cells.)

In data set [10] the test system is RAW264.7. In words: Anti-inflammatory activity in mouse RAW264.7 cells assessed as inhibition of LPS-induced IL-6 production by measuring […] level at 10 uM preincubated for 2 hrs followed by LPS stimulation and measured after 12 hrs by ELISA (reference value: 175.2 +/- 10.2 pg/ml). In kind it is functional.
The target in data set [11] is T1, Anthranilate--CoA ligase (Pseudomonas aeruginosa (strain ATCC 15692 / DSM 22644 / CIP 104116 /JCM 14847 / LMG 12228 / 1C / PRS 101 / PAO1)) (UniProt Q9I4X3).
T1 sequence (whole entry): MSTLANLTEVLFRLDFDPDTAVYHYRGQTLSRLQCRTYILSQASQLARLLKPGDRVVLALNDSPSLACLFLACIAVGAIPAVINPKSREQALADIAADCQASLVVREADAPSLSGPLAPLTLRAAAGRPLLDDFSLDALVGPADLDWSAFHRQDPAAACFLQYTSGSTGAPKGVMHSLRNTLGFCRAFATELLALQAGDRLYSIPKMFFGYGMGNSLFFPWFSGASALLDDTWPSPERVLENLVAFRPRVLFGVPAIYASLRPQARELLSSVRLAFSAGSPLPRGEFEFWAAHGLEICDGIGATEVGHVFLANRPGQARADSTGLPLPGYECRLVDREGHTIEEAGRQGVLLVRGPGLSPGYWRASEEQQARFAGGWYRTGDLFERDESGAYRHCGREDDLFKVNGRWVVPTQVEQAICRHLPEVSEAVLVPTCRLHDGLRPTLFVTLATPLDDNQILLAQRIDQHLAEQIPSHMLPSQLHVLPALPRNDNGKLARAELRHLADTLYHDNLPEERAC
In words: Inhibition of Pseudomonas aeruginosa PAO1 GFP-fused quorum sensing pqsA at 10 uM measured every 15 mins up to 12 hrs by GFP reporter gene assay relative to control. The gist of the method:
as §2

In data set [12] the test system is Pseudomonas aeruginosa PAO1. The data set can be described thus: Inhibition of Pseudomonas aeruginosa PAO1 GFP-fused quorum sensing rhlA at 10 uM measured every 15 mins up to 12 hrs by GFP reporter gene assay relative to control. The gist of the method:
as §2

Data set [13] has as its system Mus musculus. The data set can be described thus: Anti-inflammatory activity in LPS-induced sepsis shock mouse model assessed as survival rate at 20 mg/kg, iv pretreated daily for 5 days followed LPS treatment on day 5 at 1 hr post last dose and measured after 7 days relative to control. In kind it is functional. The method, boiled down: as §1

Take `CN(CCOc1ccc(CC2SC(=O)NC2=O)cc1)c1ccccn1` (stereo not drawn) [ROSIGLITAZONE]: the survival at 1 mg/kg with Mus musculus [1] worked out at 36.5%. In the data set with RAW264.7 [2], the inhibition (commonly the drop in the measured response relative to a control, in per cent) at 10 µM turned out to be 16.6%. Moreover, the Activity came to 20616 pg/mL in the data set with RAW264.7 [3]; 345.6 pg/mL in the data set on RAW264.7 [4]; 64.8 pg/mL with RAW264.7 [5]; 11311.3 pg/mL in the data set on RAW264.7 [7]; 22226 pg/mL in the data set on RAW264.7 [8]; 140 pg/mL in the data set on RAW264.7 [10]. Moreover, the inhibition in data set [6] was 7.43%; in data set [11], 9.19%; in data set [12], 15.5%. Moreover, the viability at 48 h, 10 µM in data set [9] worked out at 99%. The survival at 20 mg/kg in the data set with Mus musculus [13] worked out at 45.5%.
